ChEMBL document CHEMBL1150285, “Combination of non-natural D-amino acid derivatives and allophenylnorstatine-dimethylthioproline scaffold in HIV protease inhibitors have high efficacy in mutant HIV” (J Med Chem, 2008)

Experiments:
[1] = test system: Human immunodeficiency virus 1; assay: Antiviral activity against wild type HIV1 NL432; format: functional, organism-based; details: Human immunodeficiency virus 1, NL432
[2] = Selectivity index, ratio of CC50 for human MT4 cells to EC50 for HIV1 3B; details: MT4 cells
[3] = Cytotoxicity against human MT4 cells by MTT assay; format: cell-based
[4] = test system: Human immunodeficiency virus 1; assay: microbe, parasite or virus in culture; format: functional, organism-based; details: Human immunodeficiency virus 1, NL432
[5] = test system: Human immunodeficiency virus 1; assay: Antiviral activity against HIV1 3B in human MT4 cells assessed as inhibition of viral-induced cytopathic effect by MTT method; format: functional, organism-based; details: Human immunodeficiency virus 1, 3B
[6] = test system: Human immunodeficiency virus 1; assay: Ratio of EC50 for nelfinavir-resistant HIV1 NL432 to EC50 for wild-type HIV1 NL432; format: functional
Protease = Protease (Human immunodeficiency virus 1, UniProt Q9YQ12); assay: Inhibition of HIV1 protease
Protease, sequence (Q9YQ12 whole entry): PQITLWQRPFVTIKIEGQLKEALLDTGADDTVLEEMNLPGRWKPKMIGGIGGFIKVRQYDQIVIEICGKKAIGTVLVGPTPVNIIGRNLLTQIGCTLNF
Outline: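 HIV-1 protease (2 µg/mL stock in pH 5.5 acetate buffer) was mixed with test compound (10 nM solution in DMSO) in MES-NaOH buffer, pH 5.5, containing DTT, EDTA and NaCl. The mixture was preincubated 5 min at 37 °C, then started with substrate H-Lys-Ala-Arg-Val-Tyr*Phe(p-NO₂)-Glu-Ala-Nle-NH₂. After 60 min at 37 °C, the reaction was stopped with 1N HCl.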

[7] = test system: Human immunodeficiency virus 1; assay: Antiviral activity against nelfinavir-resistant HIV1 NL432; format: functional, organism-based; details: Human immunodeficiency virus 1, NL432
[8] = target: Protease (Human immunodeficiency virus 1) (UniProt Q9YQ12); details: at 1 nM
Protease (Human immunodeficiency virus 1), sequence (Q9YQ12 as listed by the source): as the sequence (Q9YQ12 whole entry) above

[9] = test system: Human immunodeficiency virus 1; assay: microbe, parasite or virus in culture; format: functional, organism-based; details: Human immunodeficiency virus 1, NL432; remark: listed apart in the source
[10] = test system: Human immunodeficiency virus 1; assay: Antiviral activity against HIV1 3B in presence of 10% fetal calf serum and alpha1 acid glycoprotein; format: functional, organism-based; details: Human immunodeficiency virus 1, 3B
[11] = test system: Human immunodeficiency virus 1; assay: Antiviral activity against HIV1 3B in presence of 10% fetal calf serum; format: functional, organism-based; details: Human immunodeficiency virus 1, 3B

SMILES | EC50 [1] [nM] | selectivity ratio [2] | CC50 [3] [nM] | EC50 [4] [nM] | EC50 [5] [nM] | Ratio EC50 [6] | IC50 (Protease) [nM] | EC50 [7] [nM] | inhibition [8] [%] | EC50 [9] [nM] | EC50 [10] [nM] | EC50 [11] [nM]
CC(=O)N[C@H](COCc1ccccc1)C(=O)N[C@@H](Cc1ccccc1)[C@H](O)C(=O)N1CSC(C)(C)[C@H]1C(=O)NCc1ccccc1C | 23 | > 1400 | > 30000 | 44 | 21 | 0.28 | 0.39 | 6.5 | 64 | 77 | 278 | 20
COc1ccc(CSC[C@@H](NC(C)=O)C(=O)N[C@@H](Cc2ccccc2)[C@H](O)C(=O)N2CSC(C)(C)[C@H]2C(=O)NCc2ccccc2C)cc1 | – | 1300 | – | – | – | 0.14 | 0.18 | – | 87 | – | 89 | –
Cc1ccccc1CNC(=O)[C@H]1N(C(=O)[C@@H](O)[C@H](Cc2ccccc2)NC(=O)[C@@H](COCc2ccccc2)NS(C)(=O)=O)CSC1(C)C | 22 | 850 | 17000 | 92 | 20 | 0.1 | 0.56 | 2.3 | 59 | 90 | 90 | 20
CC(=O)N[C@H](CS(=O)(=O)c1ccc(Cl)cc1)C(=O)N[C@@H](Cc1ccccc1)[C@H](O)C(=O)N1CSC(C)(C)[C@H]1C(=O)NCc1ccccc1C | 88 | 380 | 18000 | 19 | 47 | 0.11 | 0.22 | 9.6 | 80 | 44 | 1270 | 27
COc1ccc(CSC[C@@H](NS(C)(=O)=O)C(=O)N[C@@H](Cc2ccccc2)[C@H](O)C(=O)N2CSC(C)(C)[C@H]2C(=O)NCc2ccccc2C)cc1 | 16 | 1100 | 10000 | 23 | 9.3 | 0.04 | 0.26 | 0.67 | 77 | 20 | 94 | 9.4
Cc1ccccc1CNC(=O)[C@H]1N(C(=O)[C@@H](O)[C@H](Cc2ccccc2)NC(=O)[C@@H](CS(=O)(=O)c2cccc3ccccc23)NS(C)(=O)=O)CSC1(C)C | – | 310 | 19000 | – | 61 | – | 0.083 | – | 97 | – | – | –
